Experimental data pooled from the literature.
Protocols differ between the studies behind these lines.
Organism: Staphylococcus aureus
Observed: microbial killing

CC(=O)NC[C@H]1CN(c2ccc(N3CCOCC3)c(F)c2)C(=O)O1  MBC (broth dilution; MRSA NRS119; drug-resistant strain): 64 µM
O=C1NC(=S)N/C1=C\c1c2ccccc2c(-c2ccc(N(c3ccccc3)c3ccccc3)cc2)c2ccccc12  MBC (broth dilution; ATCC43300): > 1000 µg/mL
Cc1cc(/C=C2\Sc3ccccc3N2CCCN2CCC(C)CC2)c2ccccc2[n+]1C.[I-]  MBC (ATCC29213): 8 µg/mL
COc1c(C)c(OC(C)=O)c(C)c(OC(C)=O)c1C(=O)/C=C/c1ccccc1  MBC (broth dilution; ATCC25923): > 5000 µg/mL
CCCCCCCCCCCCCC#CC(=O)O  MBC: 7.8 µg/mL
Cc1c(NC(=O)CC2=NC(=O)CS2)c(=O)n(-c2ccccc2)n1C  MBC (broth dilution): 1 µg/mL
O=C1NC(=S)S/C1=C\c1ccc(-c2ccc(N(c3ccccc3)c3ccccc3)cc2)cc1  MBC (broth dilution; ATCC43300): > 1000 µg/mL
COc1cc(NC(C)CCCNC(=S)NCCCC(C)Nc2cc(OC)cc3cccnc23)c2ncccc2c1.Cl.Cl (stereo not drawn)  MBC (ATCC43300 MRSA; drug-resistant strain): 10 to 20 µg/mL
COc1c(C)c(OC(=O)c2ccccc2)c(C)c(O)c1C(=O)/C=C/c1ccccc1  MBC (broth dilution; ATCC25923): > 5000 µg/mL
O=[N+]([O-])c1ccc(-c2nc3cccc(O)c3[nH]2)o1  MBC (ATCC33591): 2 µg/mL
CCCCCC(=O)Oc1c(C)c(O)c(C(=O)/C=C/c2ccccc2)c(OC)c1C  MBC (broth dilution; ATCC25923): > 5000 µg/mL
N#CC(=Cc1ccccc1O)C1=NC(=O)C(=Cc2cn(-c3ccccc3)nc2-c2ccccc2)S1  MBC (broth dilution): 0.5 µg/mL
CCCC(=O)Oc1c(C)c(O)c(C(=O)/C=C/c2ccccc2)c(OC)c1C  MBC (broth dilution; ATCC25923): > 5000 µg/mL
O=C(O)CN1C(=O)/C(=C/c2c3ccccc3c(-c3ccc(N(c4ccccc4)c4ccccc4)cc3)c3ccccc23)SC1=S  MBC (broth dilution; ATCC6538): > 1000 µg/mL
COc1c(C)c(OC)c(C(=O)/C=C/c2ccccc2)c(OC)c1C  MBC (broth dilution; ATCC25923): > 5000 µg/mL
CCOC(=O)c1c(N)csc1-c1cn(-c2ccccc2)nc1-c1ccc(C)cc1  MBC (broth dilution): 0.125 µg/mL
COc1cc(Cc2cnc(N)nc2N)cc(OC)c1OC  MBC (broth dilution; 48 h): 2 µg/mL
CCCCCOc1c(OC)cc(NC(C)CCCNC(=S)NCCCC(C)Nc2cc(OC)c(OCCCCC)c3c(CC)ccnc23)c2nccc(CC)c12.Cl.Cl (stereo not drawn)  MBC (ATCC43300 MRSA; drug-resistant strain): 10 to 20 µg/mL
O=C(O)CN1C(=O)/C(=C/c2ccc(-c3ccc(N(c4ccccc4)c4ccccc4)cc3)cc2)NC1=S  MBC (broth dilution; ATCC25923): 3.9 µg/mL
CN[C@H](CC(C)C)C(=O)N[C@H]1C(=O)N[C@@H](CC(N)=O)C(=O)N[C@H]2C(=O)N[C@H]3C(=O)N[C@H](C(=O)N[C@H](C(=O)O)c4cc(O)cc(O)c4-c4cc3ccc4O)[C@H](O)c3ccc(c(Cl)c3)Oc3cc2cc(c3O[C@@H]2O[C@H](CO)[C@@H](O)[C@H](O)[C@H]2O[C@H]2C[C@](C)(N)[C@H](O)[C@H](C)O2)Oc2ccc(cc2Cl)[C@H]1O  MBC (broth dilution; ATCC6538): 1 µM
O=C1NC(=S)S/C1=C\c1ccc(-c2ccc(N(c3ccccc3)c3ccccc3)cc2)c2ccccc12  MBC (broth dilution; ATCC43300): > 1000 µg/mL
CCCCCCCCCCCC(=O)Oc1c(C)c(O)c(C(=O)/C=C/c2ccccc2)c(OC)c1C  MBC (broth dilution; ATCC25923): > 5000 µg/mL
O=C1NC(=S)N/C1=C\c1ccc(-c2ccc(N(c3ccccc3)c3ccccc3)cc2)cc1  MBC (broth dilution; ATCC6538): > 1000 µg/mL
CCCCCCCCCC(=O)Oc1c(C)c(O)c(C(=O)/C=C/c2ccccc2)c(OC)c1C  MBC (broth dilution; ATCC25923): > 5000 µg/mL
